Converted amounts (≈) assume the structure as drawn.
Columns and labels:
Clostridioides difficile [1] = assay: Antibacterial activity against Clostridium difficile BAA-1805 incubated for 46 hrs in anaerobic condition by CLSI-based broth microdilution assay; type: functional
Clostridioides difficile [2] = assay: Antibacterial activity against Clostridium difficile ATCC 9689 incubated for 46 hrs in anaerobic condition by CLSI-based broth microdilution assay; type: functional; settings: ATCC 9689 = DSM 1296
Clostridioides difficile [3] = assay: Antibacterial activity against Clostridium difficile BAA-1875 incubated for 46 hrs in anaerobic condition by CLSI-based broth microdilution assay; type: functional
Bacillus subtilis = assay: Antibacterial activity against Bacillus subtilis DSM3256 incubated overnight by broth dilution method; type: functional
Procedure, shortened: (§1)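 Strains pre-grown overnight at 37 °C on Mueller Hinton II agar; CLSI broth dilution, inoculum about 7.5 × 10^5 CFU/well. Compounds taken from 1.0 mg/mL stocks in 50 % methanol/H2O, diluted in H2O as 2-fold series. Plates held at 37 °C overnight; MIC read visually as lowest concentration with no growth.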

Clostridioides difficile [4] = assay: Antibacterial activity against Clostridium difficile 8290 incubated for 46 hrs in anaerobic condition by CLSI-based broth microdilution assay; type: functional
Clostridioides difficile [5] = assay: Antibacterial activity against Clostridium difficile 8264 incubated for 46 hrs in anaerobic condition by CLSI-based broth microdilution assay; type: functional
Clostridioides difficile [6] = assay: Antibacterial activity against Clostridium difficile 8282 incubated for 46 hrs in anaerobic condition by CLSI-based broth microdilution assay; type: functional
Clostridioides difficile [7] = assay: Antibacterial activity against Clostridium difficile 8260 incubated for 46 hrs in anaerobic condition by CLSI-based broth microdilution assay; type: functional
Staphylococcus aureus = assay: Antibacterial activity against Staphylococcus aureus ATCC 29213 incubated overnight by broth dilution method; type: functional; procedure, shortened: as §1
[8] = Aqueous solubility of the compound in phosphate buffer at pH 7 after 5 hrs by UHPLC analysis; type: physicochemical
Procedure, shortened: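 Solid added to 1.0 mL pH 7 phosphate buffer containing 50 µg/mL caffeine internal standard until saturated. Stirred 5 h at room temperature, passed through a 0.22 µm filter, then run on C18 UHPLC with a water/MeCN + 0.1 % HCOOH gradient. Analyte/IS peak-area ratio was converted to concentration using a linear calibration from MeOH standards at 50–500 µg/mL.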

Clostridioides difficile [9] = assay: Antibacterial activity against Clostridium difficile 5680 incubated for 46 hrs in anaerobic condition by CLSI-based broth microdilution assay; type: functional
Clostridioides difficile [10] = assay: Antibacterial activity against Clostridium difficile ATCC 700057 incubated for 46 hrs in anaerobic condition by CLSI-based broth microdilution assay; type: functional
Clostridioides difficile [11] = assay: Antibacterial activity against Clostridium difficile ATCC 43255 incubated for 46 hrs in anaerobic condition by CLSI-based broth microdilution assay; type: functional
[12] = test system: Mycobacterium tuberculosis; assay: Antimycobacterial activity against recombinant Mycobacterium tuberculosis H37Rv expressed in green fluorescence protein by measuring increase in fluorescence after 10 days in presence of middlebrook 7H9/OADC medium by GFP reporter gene assay; type: functional; settings: 240 h, time 10 day

| Structure (SMILES) | MIC (Clostridioides difficile [1]) | MIC (Clostridioides difficile [2]) | MIC (Clostridioides difficile [3]) | MIC (Bacillus subtilis) | MIC (Clostridioides difficile [4]) | MIC (Clostridioides difficile [5]) | MIC (Clostridioides difficile [6]) | MIC (Clostridioides difficile [7]) | MIC (Staphylococcus aureus) | solubility at 5 h [8] | MIC (Clostridioides difficile [9]) | MIC (Clostridioides difficile [10]) | MIC (Clostridioides difficile [11]) | MIC90 [12] |
| --- | --- | --- | --- | --- | --- | --- | --- | --- | --- | --- | --- | --- | --- | --- |
| CCc1c(Cl)c(OCC(=O)N2CCNCC2)c(Cl)c(O)c1C(=O)O[C@@H]1[C@@H](O)[C@@H](OC)[C@@H](OC/C2=C\C=C\C[C@H](O)/C(C)=C/[C@H](CC)[C@@H](O[C@@H]3OC(C)(C)[C@@H](OC(=O)C(C)C)[C@H](O)[C@@H]3O)/C(C)=C/C(C)=C/C[C@@H]([C@@H](C)O)OC2=O)O[C@H]1C | 0.5 mg/L (≈ 0.422 µM) | 0.03 mg/L (≈ 0.0253 µM) | 0.5 mg/L (≈ 0.422 µM) | > 64 mg/L | 0.25 mg/L (≈ 0.211 µM) | 0.5 mg/L (≈ 0.422 µM) | 0.06 mg/L (≈ 0.0507 µM) | 0.03 mg/L (≈ 0.0253 µM) | > 64 mg/L | 0.081 mg/mL (≈ 68.4 µM) | 0.5 mg/L (≈ 0.422 µM) | 0.25 mg/L (≈ 0.211 µM) | 0.5 mg/L (≈ 0.422 µM) | 1 mg/L |
| CCc1c(Cl)c(OCC(=O)N2CCC(O)CC2)c(Cl)c(O)c1C(=O)O[C@@H]1[C@@H](O)[C@@H](OC)[C@@H](OC/C2=C\C=C\C[C@H](O)/C(C)=C/[C@H](CC)[C@@H](O[C@@H]3OC(C)(C)[C@@H](OC(=O)C(C)C)[C@H](O)[C@@H]3O)/C(C)=C/C(C)=C/C[C@@H]([C@@H](C)O)OC2=O)O[C@H]1C | – | – | – | – | – | – | – | – | – | 0.18 mg/mL (≈ 150 µM) | – | – | – | – |
| CCOC(=O)COc1c(Cl)c(CC)c(C(=O)O[C@@H]2[C@@H](O)[C@@H](OC)[C@@H](OC/C3=C\C=C\C[C@H](O)/C(C)=C/[C@H](CC)[C@@H](O[C@@H]4OC(C)(C)[C@@H](OC(=O)C(C)C)[C@H](O)[C@@H]4O)/C(C)=C/C(C)=C/C[C@@H]([C@@H](C)O)OC3=O)O[C@H]2C)c(OCC(=O)OCC)c1Cl | > 16 mg/L | 4 mg/L (≈ 3.25 µM) | 16 mg/L (≈ 13 µM) | 8 mg/L (≈ 6.5 µM) | 16 mg/L (≈ 13 µM) | > 16 mg/L | 16 mg/L (≈ 13 µM) | 16 mg/L (≈ 13 µM) | 32 mg/L (≈ 26 µM) | – | > 16 mg/L | 16 mg/L (≈ 13 µM) | > 16 mg/L | 0.5 mg/L |
| CCc1c(Cl)c(OCCCn2cc(CCN3CCC(N)CC3)nn2)c(Cl)c(O)c1C(=O)O[C@@H]1[C@@H](O)[C@@H](OC)[C@@H](OC/C2=C\C=C\C[C@H](O)/C(C)=C/[C@H](CC)[C@@H](O[C@@H]3OC(C)(C)[C@@H](OC(=O)C(C)C)[C@H](O)[C@@H]3O)/C(C)=C/C(C)=C/C[C@@H]([C@@H](C)O)OC2=O)O[C@H]1C | 8 mg/L (≈ 6.19 µM) | 0.5 mg/L (≈ 0.387 µM) | 2 mg/L (≈ 1.55 µM) | > 64 mg/L | 4 mg/L (≈ 3.09 µM) | 8 mg/L (≈ 6.19 µM) | 1 mg/L (≈ 0.773 µM) | 4 mg/L (≈ 3.09 µM) | > 64 mg/L | – | 8 mg/L (≈ 6.19 µM) | 2 mg/L (≈ 1.55 µM) | 4 mg/L (≈ 3.09 µM) | 4 mg/L |
| CCc1c(Cl)c(OCCOCCOCCOCCOCCOCCOCCOCCn2cc(CN3CCN(/N=C/c4c5c(O)c6c(O)c(C)c7c(c6c4O)C(=O)[C@@](C)(O/C=C/[C@H](OC)[C@@H](C)[C@@H](OC(C)=O)[C@H](C)[C@H](O)[C@H](C)[C@@H](O)[C@@H](C)/C=C/C=C(\C)C(=O)N5)O7)CC3)nn2)c(Cl)c(O)c1C(=O)O[C@@H]1[C@@H](O)[C@@H](OC)[C@@H](OC/C2=C\C=C\C[C@H](O)/C(C)=C/[C@H](CC)[C@@H](O[C@@H]3OC(C)(C)[C@@H](OC(=O)C(C)C)[C@H](O)[C@@H]3O)/C(C)=C/C(C)=C/C[C@@H]([C@@H](C)O)OC2=O)O[C@H]1C | ≤ 0.015 mg/L | ≤ 0.015 mg/L | ≤ 0.015 mg/L | 4 mg/L (≈ 1.75 µM) | 0.03 mg/L (≈ 0.0131 µM) | 0.03 mg/L (≈ 0.0131 µM) | 4 mg/L (≈ 1.75 µM) | ≤ 0.015 mg/L | 4 mg/L (≈ 1.75 µM) | – | ≤ 0.015 mg/L | ≤ 0.015 mg/L | ≤ 0.015 mg/L | 0.5 mg/L |
| CCc1c(Cl)c(OCCOCCOCCOCCOCCOCCOC)c(Cl)c(OCCOCCOCCOCCOCCOCCOC)c1C(=O)O[C@@H]1[C@@H](O)[C@@H](OC)[C@@H](OC/C2=C\C=C\C[C@H](O)/C(C)=C/[C@H](CC)[C@@H](O[C@@H]3OC(C)(C)[C@@H](OC(=O)C(C)C)[C@H](O)[C@@H]3O)/C(C)=C/C(C)=C/C[C@@H]([C@@H](C)O)OC2=O)O[C@H]1C | – | – | – | – | – | – | – | – | – | 0.504 mg/mL (≈ 312 µM) | – | – | – | – |
| CCc1c(Cl)c(OCC(=O)N2CCN(c3cc4c(cc3F)c(=O)c(C(=O)O)cn4C3CC3)CC2)c(Cl)c(O)c1C(=O)O[C@@H]1[C@@H](O)[C@@H](OC)[C@@H](OC/C2=C\C=C\C[C@H](O)/C(C)=C/[C@H](CC)[C@@H](O[C@@H]3OC(C)(C)[C@@H](OC(=O)C(C)C)[C@H](O)[C@@H]3O)/C(C)=C/C(C)=C/C[C@@H]([C@@H](C)O)OC2=O)O[C@H]1C | 0.12 mg/L (≈ 0.084 µM) | ≤ 0.015 mg/L | 0.06 mg/L (≈ 0.042 µM) | 32 mg/L (≈ 22.4 µM) | 0.12 mg/L (≈ 0.084 µM) | 0.12 mg/L (≈ 0.084 µM) | 0.03 mg/L (≈ 0.021 µM) | 0.03 mg/L (≈ 0.021 µM) | > 64 mg/L | – | 0.12 mg/L (≈ 0.084 µM) | 0.06 mg/L (≈ 0.042 µM) | 0.03 mg/L (≈ 0.021 µM) | 1 mg/L |
| CCc1c(Cl)c(OCCCn2cc(COCCOCCOCCOCCOCCC(=O)O)nn2)c(Cl)c(O)c1C(=O)O[C@@H]1[C@@H](O)[C@@H](OC)[C@@H](OC/C2=C\C=C\C[C@H](O)/C(C)=C/[C@H](CC)[C@@H](O[C@@H]3OC(C)(C)[C@@H](OC(=O)C(C)C)[C@H](O)[C@@H]3O)/C(C)=C/C(C)=C/C[C@@H]([C@@H](C)O)OC2=O)O[C@H]1C | – | – | – | – | – | – | – | – | – | > 2 mg/mL | – | – | – | – |
| CCc1c(Cl)c(OCC(=O)N2CCC(O)CC2)c(Cl)c(OCC(=O)N2CCC(O)CC2)c1C(=O)O[C@@H]1[C@@H](O)[C@@H](OC)[C@@H](OC/C2=C\C=C\C[C@H](O)/C(C)=C/[C@H](CC)[C@@H](O[C@@H]3OC(C)(C)[C@@H](OC(=O)C(C)C)[C@H](O)[C@@H]3O)/C(C)=C/C(C)=C/C[C@@H]([C@@H](C)O)OC2=O)O[C@H]1C | – | – | – | – | – | – | – | – | – | 0.213 mg/mL (≈ 159 µM) | – | – | – | – |
| CCOC(=O)COc1c(Cl)c(O)c(C(=O)O[C@@H]2[C@@H](O)[C@@H](OC)[C@@H](OC/C3=C\C=C\C[C@H](O)/C(C)=C/[C@H](CC)[C@@H](O[C@@H]4OC(C)(C)[C@@H](OC(=O)C(C)C)[C@H](O)[C@@H]4O)/C(C)=C/C(C)=C/C[C@@H]([C@@H](C)O)OC3=O)O[C@H]2C)c(CC)c1Cl | > 16 mg/L | 2 mg/L (≈ 1.75 µM) | 8 mg/L (≈ 6.99 µM) | 32 mg/L (≈ 28 µM) | 16 mg/L (≈ 14 µM) | > 16 mg/L | 8 mg/L (≈ 6.99 µM) | 16 mg/L (≈ 14 µM) | 16 mg/L (≈ 14 µM) | – | > 16 mg/L | 8 mg/L (≈ 6.99 µM) | > 16 mg/L | 2 mg/L |
| CCc1c(Cl)c(Oc2nncnn2)c(Cl)c(Oc2nncnn2)c1C(=O)O[C@@H]1[C@@H](O)[C@@H](OC)[C@@H](OC/C2=C\C=C\C[C@H](O)/C(C)=C/[C@H](CC)[C@@H](O[C@@H]3OC(C)(C)[C@@H](OC(=O)C(C)C)[C@H](O)[C@@H]3O)/C(C)=C/C(C)=C/C[C@@H]([C@@H](C)O)OC2=O)O[C@H]1C | 0.25 mg/L (≈ 0.205 µM) | 0.03 mg/L (≈ 0.0246 µM) | 0.25 mg/L (≈ 0.205 µM) | – | 0.12 mg/L (≈ 0.0985 µM) | 0.25 mg/L (≈ 0.205 µM) | 0.06 mg/L (≈ 0.0493 µM) | 0.12 mg/L (≈ 0.0985 µM) | – | – | 0.5 mg/L (≈ 0.41 µM) | 0.06 mg/L (≈ 0.0493 µM) | 0.12 mg/L (≈ 0.0985 µM) | – |
| O=C(O)c1cn(C2CC2)c2cc(N3CCNCC3)c(F)cc2c1=O [CIPROFLOXACIN] | – | – | – | – | – | – | – | – | – | – | – | – | – | 1 mg/L |
| CO[C@H]1/C=C/O[C@@]2(C)Oc3c(C)c(O)c4c(O)c(c(/C=N/N5CCN(C)CC5)c(O)c4c3C2=O)NC(=O)/C(C)=C\C=C\[C@H](C)[C@H](O)[C@@H](C)[C@@H](O)[C@@H](C)[C@H](OC(C)=O)[C@@H]1C [RIFAMPIN] | ≤ 0.015 mg/L | ≤ 0.015 mg/L | ≤ 0.015 mg/L | 0.25 mg/L (≈ 0.304 µM) | ≤ 0.015 mg/L | ≤ 0.015 mg/L | > 16 mg/L | > 16 mg/L | 0.008 mg/L (≈ 0.00972 µM) | – | ≤ 0.015 mg/L | ≤ 0.015 mg/L | ≤ 0.015 mg/L | – |
